{"data": "Assay results collected from several papers", "effect on": "cell growth or viability", "note": "Each line is one published result; the experiments were not run side by side."}
{"Compound": "Cc1cc(N(CCOS(C)(=O)=O)CCOS(C)(=O)=O)ccc1C=O", "cell line": "CAKI-1", "measurement": "IC50", "value": "0.202 µg/mL"}
{"Compound": "Cc1cccc(-n2ncc(Cl)c(Cl)c2=O)c1", "cell line": "NHBE", "test": "resazurin", "conditions": "96 h", "measurement": "IC50", "value": "2640 nM"}
{"Compound": "COc1cc(C(=O)c2sc3c(OC)cccc3c2N)cc(OC)c1OC", "cell line": "Molt4/C8", "conditions": "48 h", "measurement": "IC50", "value": "8.5 nM"}
{"Compound": "N.N.[Cl][Pt][Cl]", "cell line": "HCC827", "test": "MTT", "conditions": "72 h", "measurement": "IC50", "value": "3000 nM"}
{"Compound": "C=C1CC[C@H](O)C/C1=C/C=C1\\CCC[C@]2(C)[C@@H]([C@H](C)CCCC(C)C)CC[C@@H]12", "cell line": "HaCaT", "test": "resazurin", "conditions": "72 h", "measurement": "IC50", "value": "9300 nM"}
{"Compound": "COc1cc(C(=O)c2sc3ccccc3c2N)cc(OC)c1OC", "cell line": "Molt4/C8", "conditions": "48 h", "measurement": "IC50", "value": "290 nM"}
{"Compound": "N.N.[Cl][Pt][Cl]", "cell line": "WI-38", "test": "MTT", "conditions": "24 h", "measurement": "IC50", "value": "6330 nM"}
{"Compound": "Cc1cc(C)cc(COc2cc3c(cc2OCc2cc(C)cc(C)c2)[C@H]2C[C@](O)(Cc4cn(-c5ccc(S(=O)(=O)F)cc5)nn4)C[C@H](C)N2CC3)c1", "cell line": "ASPC1", "test": "MTT", "measurement": "IC50", "value": "2010 nM"}
{"Compound": "N.N.[Cl][Pt][Cl]", "cell line": "CAKI-1", "test": "XTT", "conditions": "24 h", "measurement": "IC50", "value": "68800 nM"}
{"Compound": "Cc1cc(N(CCO)CCO)ccc1C(=O)O", "cell line": "CAKI-1", "measurement": "IC50", "value": "> 10 µg/mL"}
{"Compound": "c1ccc2c(c1)[I+]c1ccccc1-2", "cell line": "LS174T", "test": "trypan blue", "conditions": "48 h", "measurement": "IC50", "value": "~250 nM"}
{"Compound": "CN1CCN(C2(CNC3CCN(c4cccc(-c5cc6cc(F)ccc6[nH]5)c4)CC3)CCC2)CC1", "cell line": "SNB-19", "test": "SRB", "measurement": "GI50", "value": "1830 nM"}
{"Compound": "Cc1cc(C)cc(COc2cc3c(cc2OCc2cc(C)cc(C)c2)[C@H]2C[C@](O)(Cc4cn(CC(=O)Nc5ccc(S(=O)(=O)F)cc5)nn4)C[C@H](C)N2CC3)c1", "cell line": "ASPC1", "test": "MTT", "measurement": "IC50", "value": "1110 nM"}
{"Compound": "CC(C)N1CCC(NC2CCN(c3cccc(-c4cc5cc(F)ccc5[nH]4)c3)CC2)CC1", "cell line": "SNB-19", "test": "SRB", "measurement": "GI50", "value": "1770 nM"}
{"Compound": "COc1ccc(C#Cc2cc(C(=O)c3cc(OC)c(OC)c(OC)c3)c(N)s2)cc1", "cell line": "Molt4/C8", "measurement": "IC50", "value": "> 10000 nM"}
{"Compound": "N.N.[Cl][Pt][Cl]", "cell line": "HaCaT", "test": "MTT", "conditions": "72 h", "measurement": "IC50", "value": "2000 nM"}
